Laboratory results: PMC5616206 (Toxicology Reports, 2016)
Entries after “also recorded” stand apart in the source; their conditions may differ. Where two headings read alike, the source gives them in different places.

Columns and labels:
[1] = system: Primary human lymphocytes; conditions: for dose with substantial toxicity (at least 50% reduction in mitotic index): preliminary toxicity test
[2] = In vitro metabolism by human liver microsomes; assay type: in vitro ADME; conditions: S9229 incubation, relative to S9229 at time = 0
[3] = system: S. typhimurium strains TA98, TA100, TA1535, TA1537 and E. coli strain WP2 uvrA; experiment: Bacterial reverse mutation test; assay type: cell-based; conditions: 50–5000 μg/plate, plate incorporation, ±S9
Method in brief: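 The assay followed OECD Guideline 471 and used S. typhimurium TA98, TA100, TA1535 and TA1537 and E. coli WP2 uvrA. It was run with and without S9 from livers of Aroclor 1254-treated Sprague-Dawley rats. One compound was tested at 21–5000 μg/plate by plate incorporation and pre-incubation. The other was tested at 50–5000 μg/plate in an initial toxicity-mutation test and a confirmatory mutation test.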

[4] = Toxicokinetics of S9229 in the 28-day rat study; assay type: in vivo, Sprague-Dawley rats; conditions: for AUC0-24hr Ratio / Cmax Ratio: vs 10 mg/kg dose; for AUC(0-t) / Cmax / Tmax / half-life: rat, plasma, po; for AUC(0-t): AUC0-24hr
[5] = female, Sprague-Dawley (Crl:CD(SD)), 10 mg/kg, Day 1, 10 mg/kg bw, F
[6] = female, Sprague-Dawley (Crl:CD(SD)), 30 mg/kg, Day 1, 30 mg/kg bw, F
[7] = female, Sprague-Dawley (Crl:CD(SD)), 100 mg/kg, Day 1, 100 mg/kg bw, F
[8] = female, Sprague-Dawley (Crl:CD(SD)), 100 mg/kg, Day 28, 100 mg/kg bw, F
[9] = female, Sprague-Dawley [Crl:CD(SD)], 10 mg/kg, Day 28, 10 mg/kg bw, F
[10] = female, Sprague-Dawley [Crl:CD(SD)], 30 mg/kg, Day 28, 30 mg/kg bw, F
[11] = male, Sprague-Dawley (Crl:CD(SD)), 10 mg/kg, Day 1, 10 mg/kg bw, M
[12] = male, Sprague-Dawley (Crl:CD(SD)), 10 mg/kg, Day 28, 10 mg/kg bw, M
[13] = male, Sprague-Dawley (Crl:CD(SD)), 30 mg/kg, Day 1, 30 mg/kg bw, M
[14] = male, Sprague-Dawley (Crl:CD(SD)), 100 mg/kg, Day 1, 100 mg/kg bw, M
[15] = male, Sprague-Dawley (Crl:CD(SD)), 100 mg/kg, Day 28, 100 mg/kg bw, M

For `COC[C@@H](CC(C)C)NC(=O)c1ccc(C)c(C)c1` [S9229, (R)-N-(1-methoxy-4-methylpentan-2-yl)-3,4-dimethylbenzamide], the “dose levels with visible precipitate in treatment medium” value ([1]; beginning of the treatment period) was at least 322 µg/mL, the “dose with substantial toxicity (at least 50% reduction in mitotic index)” value ([1]; non-activated 20-h exposure) was at least 263 µg/mL and the “dose with substantial toxicity (at least 50% reduction in mitotic index)” value ([1]; non-activated and S9-activated 4-h exposure) was at least 789 µg/mL. For the same compound, the “% MS (EIC) Peak Area” value ([2]; 10 min) was 86.9%, the “% MS (EIC) Peak Area” value ([2]; 20 min) was 70.6% and the “% MS (EIC) Peak Area” value ([2]; 60 min) was about 22.6%. For the same compound, the “Reverse mutation (in vitro), Result” value [3] was “not mutagenic; also recorded: Negative”, the “AUC0-24hr Ratio” value ([4]; Day 1, 10 mg/kg bw, F) was 1 and the “Cmax Ratio” value ([4]; Day 1, 10 mg/kg bw, F) was 1. For the same compound, the “AUC0-24hr Ratio” value ([4]; Day 1, 10 mg/kg bw, M) was 1, the “Cmax Ratio” value ([4]; Day 1, 10 mg/kg bw, M) was 1 and the “AUC0-24hr Ratio” value ([4]; Day 1, 30 mg/kg bw, F) was 1.11. The “Cmax Ratio” value ([4]; Day 1, 30 mg/kg bw, F) was 0.55, the “AUC0-24hr Ratio” value ([4]; Day 1, 30 mg/kg bw, M) was 6.62 and the “Cmax Ratio” value ([4]; Day 1, 30 mg/kg bw, M) was 7.06. For the same compound, the “AUC0-24hr Ratio” value ([4]; Day 1, 100 mg/kg bw, F) was 23.4, the “Cmax Ratio” value ([4]; Day 1, 100 mg/kg bw, F) was 22.8 and the “AUC0-24hr Ratio” value ([4]; Day 1, 100 mg/kg bw, M) was 48.3. For the same compound, the “Cmax Ratio” value ([4]; Day 1, 100 mg/kg bw, M) was 61.8, the “AUC0-24hr Ratio” value ([4]; Day 28, 10 mg/kg bw, F) was 1 and the “Cmax Ratio” value ([4]; Day 28, 10 mg/kg bw, F) was 1. The “AUC0-24hr Ratio” value ([4]; Day 28, 10 mg/kg bw, M) was 1, the “Cmax Ratio” value ([4]; Day 28, 10 mg/kg bw, M) was 1 and the “AUC0-24hr Ratio” value ([4]; Day 28, 30 mg/kg bw, F) was 6.90. The “Cmax Ratio” value ([4]; Day 28, 30 mg/kg bw, F) was 4.85, the “AUC0-24hr Ratio” value ([4]; Day 28, 30 mg/kg bw, M) was 10.4 and the “Cmax Ratio” value ([4]; Day 28, 30 mg/kg bw, M) was 5.67. For the same compound, the “AUC0-24hr Ratio” value ([4]; Day 28, 100 mg/kg bw, F) was 68.6, the “Cmax Ratio” value ([4]; Day 28, 100 mg/kg bw, F) was 57.2 and the “AUC0-24hr Ratio” value ([4]; Day 28, 100 mg/kg bw, M) was 71.1. For the same compound, the “Cmax Ratio” value ([4]; Day 28, 100 mg/kg bw, M) was 33.6, the AUC(0-t) [4, 5] was 11.4 ± 11.1 ng·h/mL and the Cmax [4, 5] was 15.6 ± 17 ng/mL. For the same compound, the Tmax [4, 5] was 30 min, the AUC(0-t) [4, 6] was 12.6 ± 2.8 ng·h/mL and the Cmax [4, 6] was 8.6 ± 2.6 ng/mL. For the same compound, the Tmax [4, 6] was 30 min, the Tmax ([4]; female, Sprague-Dawley (Crl:CD(SD)), 30 mg/kg, Day 28, 30 mg/kg bw, F) was 60 min and the half-life ([4]; female, Sprague-Dawley (Crl:CD(SD)), 30 mg/kg, t1/2, Day 1, 30 mg/kg bw, F) was 57 ± 28.8 min. It also gave a half-life ([4]; female, Sprague-Dawley (Crl:CD(SD)), 30 mg/kg, t1/2, Day 28, 30 mg/kg bw, F) of 130 ± 78 min, an AUC(0-t) [4, 7] of 267 ± 174 ng·h/mL and an AUC(0-t) [4, 8] of 144 ± 45.1 ng·h/mL. The Cmax [4, 7] was 356 ± 256 ng/mL, the Cmax [4, 8] was 74.4 ± 31.7 ng/mL and the Tmax [4, 7] was 30 min. The Tmax [4, 8] was 60 min, the half-life ([4]; female, Sprague-Dawley (Crl:CD(SD)), 100 mg/kg, t1/2, Day 1, 100 mg/kg bw, F) was 58.2 ± 21.6 min and the half-life ([4]; female, Sprague-Dawley (Crl:CD(SD)), 100 mg/kg, t1/2, Day 28, 100 mg/kg bw, F) was 58.8 ± 6 min. For the same compound, the AUC(0-t) [4, 9] was 2.1 ± 1.9 ng·h/mL, the Cmax [4, 9] was 1.3 ± 1.3 ng/mL and the Tmax [4, 9] was 60 min. For the same compound, the AUC(0-t) [4, 10] was 14.5 ± 4.3 ng·h/mL, the Cmax [4, 10] was 6.3 ± 3.2 ng/mL and the AUC(0-t) [4, 11] was 3.9 ± 0.8 ng·h/mL. For the same compound, the AUC(0-t) [4, 12] was 1.5 ± 0.6 ng·h/mL, the Cmax [4, 11] was 3.2 ± 1.3 ng/mL and the Cmax [4, 12] was 1.2 ± 0.3 ng/mL. The Tmax [4, 11] was 30 min, the Tmax [4, 12] was 100 min and the half-life ([4]; male, Sprague-Dawley (Crl:CD(SD)), 10 mg/kg, t1/2, Day 1, 10 mg/kg bw, M) was 54 ± 13.8 min. It also gave an AUC(0-t) [4, 13] of 25.8 ± 4.3 ng·h/mL, a Cmax [4, 13] of 22.6 ± 10.5 ng/mL and a Tmax [4, 13] of 30 min. It also gave a half-life ([4]; male, Sprague-Dawley (Crl:CD(SD)), 30 mg/kg, t1/2, Day 1, 30 mg/kg bw, M) of 69.6 ± 27.6 min, an AUC(0-t) [4, 14] of 188 ± 78.8 ng·h/mL and an AUC(0-t) [4, 15] of 107 ± 41.6 ng·h/mL. For the same compound, the Cmax [4, 14] was 198 ± 98.5 ng/mL, the Cmax [4, 15] was 40.3 ± 20.5 ng/mL and the Tmax [4, 14] was 30 min.
